{"data": "Experimental data from different studies", "observed": "cell growth or viability", "note": "pEC50, pIC50: −log10 of the molar value."}
{"SMILES": "COc1cc(NC(=O)c2cnn(-c3ccc([N+](=O)[O-])cc3)c2C(F)(F)F)cc(OC)c1", "cell line": "LX-2", "method": "MTS", "concentration": "50 µM", "time": "72 h", "measurement": "inhibition", "result": "14.1%"}
{"SMILES": "COc1ccc(NC(=O)Nc2ccc(-c3cn(Cc4ccc(C)cc4)nn3)cc2)cc1", "cell line": "Huh-7", "method": "CCK-8", "concentration": "50 µM", "time": "48 h", "measurement": "viability", "result": "77.3%"}
{"SMILES": "O=C(Nc1ccc(-c2cn(Cc3ccc(Br)cc3)nn2)cc1)Nc1ccccc1Br", "cell line": "Huh-7", "method": "CCK-8", "concentration": "50 µM", "time": "48 h", "measurement": "viability", "result": "70.8%"}
{"SMILES": "O=[N+]([O-])c1ccc(O)c(C=NNc2ccc(Br)cc2)c1", "cell line": "HEK-293T", "method": "MTT", "time": "24 h", "measurement": "pIC50", "result": 4.79}
{"SMILES": "COc1ccc(NC(=O)Nc2cccc(-c3cn(Cc4ccc(Br)cc4)nn3)c2)cc1", "cell line": "Huh-7", "method": "CCK-8", "concentration": "50 µM", "time": "72 h", "measurement": "viability", "result": "10.7%"}
{"SMILES": "O=c1[nH]cc(F)c(=O)[nH]1", "cell line": "LX-2", "method": "MTS", "concentration": "50 µM", "time": "72 h", "measurement": "inhibition", "result": "81.4%"}
{"SMILES": "O=[N+]([O-])c1cc(Br)c(O)c(C=NNc2ccc(Cl)cc2)c1", "cell line": "HEK-293T", "method": "MTT", "time": "24 h", "measurement": "pIC50", "result": 4.77}
{"SMILES": "COc1ccc(NC(=O)NCc2cn(Cc3ccccc3C)nn2)cc1", "cell line": "Huh-7", "method": "CCK-8", "concentration": "50 µM", "time": "72 h", "measurement": "viability", "result": "86.8%"}
{"SMILES": "O=C(NCc1cn(Cc2cccc(Cl)c2)nn1)Nc1ccc(Cl)cc1", "cell line": "Huh-7", "method": "CCK-8", "concentration": "50 µM", "time": "48 h", "measurement": "viability", "result": "86.1%"}
{"SMILES": "C=C(NC(=O)C(=C)NC(=O)c1csc(C2=N[C@@H]3c4csc(n4)[C@H]4NC(=O)c5csc(n5)[C@H]([C@](C)(O)[C@@H](C)O)NC(=O)[C@H]5CSC(=N5)/C(=C/C)NC(=O)[C@H]([C@@H](C)O)NC(=O)c5csc(n5)[C@]3(CC2)NC(=O)[C@H](C)NC(=O)C(=C)NC(=O)[C@H](C)NC(=O)[C@H]([C@@H](C)CC)N[C@@H]2C=Cc3c([C@H](C)O)cc(nc3[C@H]2O)C(=O)O[C@@H]4C)n1)C(N)=O", "cell line": "NCI-H2009", "measurement": "pEC50", "result": 5.82}
{"SMILES": "COc1ccc(NC(=O)Nc2cccc(-c3cn(Cc4ccccc4C)nn3)c2)cc1", "cell line": "Huh-7", "method": "CCK-8", "concentration": "50 µM", "time": "72 h", "measurement": "viability", "result": "10.5%"}
{"SMILES": "O=C(Nc1ccc(Cl)cc1)Nc1ccc(-c2cn(Cc3cccc(Cl)c3)nn2)cc1", "cell line": "Huh-7", "method": "CCK-8", "concentration": "50 µM", "time": "48 h", "measurement": "viability", "result": "86.7%"}
